Data set [1] relates to HL-60. As to the kind of experiment: Antiproliferative activity against human HL60 cells assessed as inhibition of [3H]thymidine incorporation after 4 days by liquid scintillation counter. The data set is classed as functional, cell-based. In outline: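 HL-60 cells in log phase diluted to 10^5 cells/mL, preincubated 18 h, then exposed to samples in DMSO (final 0.1% v/v; DMSO-only controls) for 4 days. Cells then pulsed with [3H]thymidine (0.5 μCi/mL, 65 Ci/mmol) for 18 h at 37 °C, 5% CO2, harvested onto glass fiber filters, scintillation counted; incorporation per 10^6 cells as % of DMSO control. IC50 from 5–7 concentrations in duplicate.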
Background: Uptake of a labelled nucleoside into DNA is a usual measure of proliferation.

The subject of data set [2] is HL-60. As to the kind of experiment: Induction of cell differentiation in human HL60 cells assessed as superoxide anion production after 4 days by NBT reduction assay. Particulars: HL-60, 96 h. The data set is classed as functional, cell-based. The method, boiled down:
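Cells diluted to 10^5/mL and recovered overnight were exposed 4 days to samples (0.1% v/v DMSO final). Cell suspension (10^6 cells) was mixed 1:1 with NBT 2 mg/mL plus TPA 1 μg/mL in PBS and held 1 h at 37 °C. Formazan-positive cells were counted microscopically among >200 cells. EC50 from 5–7 concentrations in duplicate; 1α,25-dihydroxyvitamin D3 served as reference.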

Data set [3] relates to HL-60. As to the kind of experiment: Cytotoxicity against human HL60 cells assessed as loss of membrane integrity after 4 days by trypan blue exclusion assay. The data set is classed as functional, cell-based. The settings on record: HL-60, 96 h. In outline: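 After 18 h recovery at 10^5 cells/mL, HL-60 cells were treated 4 days with samples (final DMSO 0.1% v/v). Cells were mixed 1:4 with trypan blue (0.2% w/v in PBS), held at least 5 min at room temperature and counted by hemocytometer. Viability was taken from duplicate samples; IC50 from 5–7 concentrations in duplicate.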

The subject of data set [4] is HL-60. As to the kind of experiment: Selectivity index, ratio of cytotoxic IC50 to antiproliferative IC50 for human HL60 cells. The data set is classed as functional. In outline: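 Index = cytotoxic IC50 (trypan blue, 4-day HL-60 exposure) divided by antiproliferative IC50 ([3H]thymidine incorporation), each from dose–response with at least five points.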
Data set [5] in a line: Inhibition of DMBA-induced preneoplastic lesion formation in a BALB/c mouse mammary organ culture at 2 uM pretreated for 10 days before DMBA-challenge measured after 14 days. The data set is classed as functional. Particulars: Mammary gland. The method, boiled down: (§1)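 Female BALB/c mice, 4 weeks old, primed 9 days with estradiol 1 μg plus progesterone 1 mg. Thoracic glands were cultured 10 days with insulin, prolactin, aldosterone and hydrocortisone plus test agent at 2 μM. DMBA 2 μg/mL was given for 24 h on day 3. Regression followed for 14 days in insulin alone. Glands were formalin-fixed and alum carmine-stained. Lesion incidence gave % inhibition versus DMBA control. Toxicity was scored as duct dilation or amorphous disintegration.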

Data set [6] can be described thus: Toxicity in BALB/c mouse mammary organ culture assessed as morphological changes in mammary gland at 2 uM after 10 days. The data set is classed as tissue-based. Particulars: ex_vivo, 240 h. The method, boiled down:
as §1

pEC50, pIC50: −log10 of the molar value.

One may read the pIC50 as the IC50 on a negative log10 scale, so that one unit is a factor of ten. The term pEC50 denotes the negative decadic logarithm of the EC50, by convention in mol/L. As usually defined, the inhibition is the share of the control response that was lost under treatment. Regarding `CC1=CC(=O)[C@@H](O)[C@@]2(C)[C@H]1CC[C@@]13CO[C@]4(C)[C@@H]1C(=O)O[C@H]4[C@H](O)[C@@H]32` [SAMADERIN B], the values for the pIC50 in the data set on HL-60 [1] and in the data set with HL-60 [3] were 6.40 and less than 5.70, respectively. Further, the pEC50 in the data set with HL-60 [2] is 6.00. In addition, the “Ratio IC50” value in the data set on HL-60 [4] is recorded as greater than 6. Moreover, in data set [5], the inhibition at 2 µM was found to be 0%. For the same compound, the Activity result in data set [6] is listed as “Non-toxic”.
Turning to `CCCC(=O)O[C@H]1C(=O)O[C@@H]2C[C@H]3C(C)=CC(=O)[C@@H](O)[C@]3(C)[C@H]3[C@]4(O)OC[C@]32[C@@H]1[C@@H](C)[C@H]4O`, the values for the pIC50 with HL-60 [1] and with HL-60 [3] were less than 5.52 and 5.52, respectively. In the data set with HL-60 [2], the pEC50 was less than 5.52. Besides, in data set [5], the inhibition at 2 µM is 82%. In addition, in data set [6], the Activity entry is recorded as “Non-toxic”.
As for `CC[C@](O)(CC(=O)O[C@H]1C(=O)O[C@@H]2C[C@H]3C(C)=CC(=O)[C@@H](O)[C@]3(C)[C@H]3[C@]4(O)OC[C@]32[C@@H]1[C@@H](C)[C@H]4O)C(C)C`, the pIC50 in the data set with HL-60 [1] was 8.05; in the data set on HL-60 [3] it was 7.89. Also, the pEC50 with HL-60 [2] was 7.72. Also, the “Ratio IC50” value in the data set with HL-60 [4] turned out to be 1.5. Further, the inhibition at 2 µM in data set [5] was determined as 44%. The Activity entry in data set [6] is on record as “Non-toxic”.
On to `CCC(CC)(CO)C(=O)O[C@H]1C(=O)O[C@@H]2C[C@H]3C(C)=CC(=O)[C@@H](O)[C@]3(C)[C@H]3[C@]4(O)OC[C@]32[C@@H]1[C@@H](C)[C@H]4O`, for which the figures for the pIC50 in the data set with HL-60 [1] and in the data set on HL-60 [3] were 6.82 and 6.02, respectively. Moreover, in the data set with HL-60 [2], the pEC50 was 6.30. The “Ratio IC50” value in the data set on HL-60 [4] is recorded as 6.5. Also, the inhibition at 2 µM in data set [5] was 70%. For the same compound, the Activity result in data set [6] is “Non-toxic”.
Consider `CC1=CC(=O)[C@@H](O)[C@]2(C)[C@H]3C4(O)OC[C@@]35[C@@H](C[C@@H]12)OC(=O)C[C@H]5[C@@H](C)[C@H]4O` (single isomer, unassigned) [CHAPARRINONE], for which the pIC50 in the data set with HL-60 [1] was 5.92; with HL-60 [3], 5.30. For the same compound, the pEC50 with HL-60 [2] was 5.62. Further, the “Ratio IC50” value with HL-60 [4] was 4.3. For the same compound, in data set [5], the inhibition at 2 µM turned out to be 25%. In addition, the Activity result in data set [6] is given as “Non-toxic”.
As for `COC(=O)[C@]12OC[C@]34[C@H]([C@@H](O)[C@@H]1O)[C@@]1(C)CC(=O)C(O)=C(C)[C@@H]1C[C@H]3OC(=O)[C@H](OC(=O)C=C(C)C)[C@@H]24` [BRUSATOL], the pIC50 in the data set on HL-60 [1] was 7.15; in the data set with HL-60 [3], 6.77. The pEC50 with HL-60 [2] is 7.15. Moreover, in the data set with HL-60 [4], the “Ratio IC50” value is reported as 2.5. Also, the inhibition at 2 µM in data set [5] came to 70%.
With `COC(=O)[C@@]12OC[C@]34[C@H]([C@@H](O)[C@@H]1O)[C@@]1(C)CC(=O)C(O)=C(C)[C@@H]1C[C@H]3OC(=O)[C@H](OC(=O)/C=C(\C)C(C)C)[C@@H]24` [BRUCEANTIN], the pIC50 in the data set with HL-60 [1] and with HL-60 [3] was 7.40 each time. In addition, the pEC50 in the data set with HL-60 [2] is 7.70. Besides, the “Ratio IC50” value in the data set with HL-60 [4] was 1. In addition, in data set [5], the inhibition at 2 µM was found to be 70%. Moreover, the Activity result in data set [6] is on record as “Non-toxic”.
Consider `COC(=O)[C@@]12OC[C@]34[C@H]([C@@H](O)[C@@H]1O)[C@@]1(C)CC(=O)C(O)=C(C)[C@@H]1C[C@H]3OC(=O)[C@H](OC(=O)C=C(C)C)[C@@H]24` [BRUSATOL], for which, in data set [6], the Activity result is given as “Non-toxic”.
Consider `CC1=CC(=O)[C@@H](O)[C@]2(C)[C@H]3[C@]4(O)OC[C@]35[C@H]([C@@H](C)[C@H]4O)[C@@H](OC(=O)CC(C(C)C)C(C)C)C(=O)O[C@@H]5C[C@@H]12`, for which the results for the pIC50 with HL-60 [1] and in the data set with HL-60 [3] were 7.12 and 6.82, respectively. In the data set with HL-60 [2], the pEC50 was 7.26. Besides, the “Ratio IC50” value with HL-60 [4] was found to be 2. Moreover, the inhibition at 2 µM in data set [5] was 40%. In addition, the Activity result in data set [6] is listed as “Non-toxic”.
For `CC1=CC(=O)[C@@H](O)[C@]2(C)[C@H]3[C@]4(O)OC[C@]35[C@H]([C@@H](C)[C@H]4O)[C@@H](OC(=O)CC3(O)CCC3)C(=O)O[C@@H]5C[C@@H]12`, the pIC50 was 6.59 with HL-60 [1] and 6.55 with HL-60 [3]. Moreover, in the data set with HL-60 [2], the pEC50 is 6.85. In addition, the “Ratio IC50” value in the data set on HL-60 [4] is on record as 1.1. For the same compound, in data set [5], the inhibition at 2 µM was found to be 33%. Besides, the Activity entry in data set [6] is reported as “Non-toxic”.

Source of the values: ChEMBL document CHEMBL1156387, “Novel esters of glaucarubolone as inducers of terminal differentiation of promyelocytic HL-60 cells and inhibitors of 7,12-dimethylbenz[a]anthracene-induced preneoplastic lesion formation in mouse mammary organ culture” (J Nat Prod, 2001).
